A short description of assay [1]: Inhibition of Trypanosoma cruzi oxidosqualene cyclase.
Assay [2] has as its target T1, Lanosterol synthase (Pneumocystis carinii, UniProt Q96WJ0).
T1 sequence (Q96WJ0 whole entry): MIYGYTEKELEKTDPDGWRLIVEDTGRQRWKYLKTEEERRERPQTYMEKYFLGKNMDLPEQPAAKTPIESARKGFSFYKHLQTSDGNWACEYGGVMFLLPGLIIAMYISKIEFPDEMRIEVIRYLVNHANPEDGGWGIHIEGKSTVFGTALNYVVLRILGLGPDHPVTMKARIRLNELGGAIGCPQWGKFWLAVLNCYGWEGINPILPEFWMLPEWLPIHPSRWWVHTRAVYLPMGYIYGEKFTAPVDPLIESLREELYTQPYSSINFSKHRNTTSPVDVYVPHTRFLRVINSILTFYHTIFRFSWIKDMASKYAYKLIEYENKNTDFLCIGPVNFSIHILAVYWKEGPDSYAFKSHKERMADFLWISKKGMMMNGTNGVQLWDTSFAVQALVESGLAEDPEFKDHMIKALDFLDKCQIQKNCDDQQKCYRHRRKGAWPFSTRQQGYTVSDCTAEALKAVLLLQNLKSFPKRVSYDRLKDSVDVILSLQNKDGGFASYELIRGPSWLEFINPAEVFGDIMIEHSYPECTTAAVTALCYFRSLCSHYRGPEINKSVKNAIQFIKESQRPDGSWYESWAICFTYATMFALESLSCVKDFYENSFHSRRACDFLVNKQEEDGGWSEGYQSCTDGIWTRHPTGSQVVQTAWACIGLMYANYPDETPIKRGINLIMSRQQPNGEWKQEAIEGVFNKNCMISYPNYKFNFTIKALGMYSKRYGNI
The assay can be described thus: Inhibition of Pneumocystis carinii oxidosqualene cyclase.

Another assay concerns the target T2, Lanosterol synthase ERG7 (Saccharomyces cerevisiae S288c, UniProt P38604).
T2 sequence (P38604 whole entry): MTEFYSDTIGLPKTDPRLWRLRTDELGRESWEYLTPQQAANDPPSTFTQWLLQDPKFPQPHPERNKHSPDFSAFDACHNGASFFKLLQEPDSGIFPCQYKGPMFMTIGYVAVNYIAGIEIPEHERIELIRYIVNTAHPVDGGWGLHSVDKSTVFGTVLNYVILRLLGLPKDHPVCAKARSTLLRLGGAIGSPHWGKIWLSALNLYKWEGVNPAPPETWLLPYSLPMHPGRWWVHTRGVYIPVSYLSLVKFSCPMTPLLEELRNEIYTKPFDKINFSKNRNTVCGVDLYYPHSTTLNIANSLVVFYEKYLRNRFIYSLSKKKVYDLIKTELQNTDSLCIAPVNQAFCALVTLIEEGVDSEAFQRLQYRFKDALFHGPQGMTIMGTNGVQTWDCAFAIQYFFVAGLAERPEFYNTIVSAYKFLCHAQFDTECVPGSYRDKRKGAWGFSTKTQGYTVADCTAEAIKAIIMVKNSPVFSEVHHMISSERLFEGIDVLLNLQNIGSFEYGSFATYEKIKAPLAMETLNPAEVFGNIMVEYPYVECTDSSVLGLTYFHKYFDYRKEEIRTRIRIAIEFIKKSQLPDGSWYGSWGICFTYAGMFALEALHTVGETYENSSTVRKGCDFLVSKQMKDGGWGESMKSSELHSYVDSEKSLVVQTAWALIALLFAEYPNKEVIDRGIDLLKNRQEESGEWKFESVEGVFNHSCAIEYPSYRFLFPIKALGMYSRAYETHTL
The assay can be described thus: Inhibition of Saccharomyces cerevisiae oxidosqualene cyclase.

In assay [3] the target is T3, Lanosterol synthase (Homo sapiens, UniProt P48449).
T3 sequence (P48449 whole entry): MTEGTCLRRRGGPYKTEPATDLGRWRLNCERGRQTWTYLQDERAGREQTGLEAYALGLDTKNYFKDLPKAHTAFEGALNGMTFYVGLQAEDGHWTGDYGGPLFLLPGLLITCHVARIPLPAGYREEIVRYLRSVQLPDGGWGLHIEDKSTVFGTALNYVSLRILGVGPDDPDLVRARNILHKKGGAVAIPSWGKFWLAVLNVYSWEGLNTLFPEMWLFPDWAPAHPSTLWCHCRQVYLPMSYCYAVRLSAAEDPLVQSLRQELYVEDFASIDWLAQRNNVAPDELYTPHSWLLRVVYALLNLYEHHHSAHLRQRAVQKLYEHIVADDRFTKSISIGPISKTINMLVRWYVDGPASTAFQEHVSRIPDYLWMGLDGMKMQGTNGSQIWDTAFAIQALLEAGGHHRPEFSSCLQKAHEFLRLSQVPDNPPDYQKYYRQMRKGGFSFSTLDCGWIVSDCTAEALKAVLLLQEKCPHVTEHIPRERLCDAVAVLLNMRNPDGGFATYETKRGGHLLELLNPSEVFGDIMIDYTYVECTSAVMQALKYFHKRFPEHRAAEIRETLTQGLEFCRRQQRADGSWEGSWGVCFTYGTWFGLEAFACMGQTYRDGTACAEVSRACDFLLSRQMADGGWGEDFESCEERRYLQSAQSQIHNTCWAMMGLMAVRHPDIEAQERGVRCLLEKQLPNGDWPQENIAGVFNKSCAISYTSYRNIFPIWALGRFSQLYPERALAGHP
The assay can be described thus: Inhibition of human oxidosqualene cyclase expressed in Pichia pastoris cells.

Assay [4] concerns NIH3T3. The assay can be described thus: Inhibition of sterol biosynthesis in Swiss Albino mouse 3T3 cells assessed as incorporation of [2-14C]acetate in cholesterol at 1 uM. Also on record: scale not given: the % may be the effect or the level left. The format is functional. In a few lines: (§1)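 3T3 fibroblasts (7×10^4 cells) were grown 24 h in DMEM with 10% lipid-depleted serum, then preincubated 3 h with inhibitor. [2-14C]acetate (1 uCi/well) was added for a further 3 h. Cells were lysed in 0.1 N NaOH and saponified in methanolic KOH (1 h, 80 °C). Nonsaponifiable lipids were extracted and separated by TLC against sterol standards. Label is given as % of total radioactivity in sterols, mean ± SD of two experiments in duplicate.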

Assay [5] has as its system NIH3T3. The assay can be described thus: Inhibition of sterol biosynthesis in Swiss Albino mouse 3T3 cells assessed as incorporation of [2-14C]acetate in lanosterol at 1 uM. The format is functional. Also on record: scale not given: the % may be the effect or the level left. In a few lines: as §1
In assay [6] the test system is NIH3T3. The assay can be described thus: Inhibition of sterol biosynthesis in Swiss Albino mouse 3T3 cells assessed as incorporation of [2-14C]acetate in […]-dioxidosqualene at 1 uM. In kind it is functional. The arrangement: scale not given: the % may be the effect or the level left. In a few lines: as §1
Assay [7] relates to NIH3T3. The assay can be described thus: Inhibition of sterol biosynthesis in Swiss Albino mouse 3T3 cells assessed as incorporation of [2-14C]acetate in 2,3-oxidosqualene at 1 uM. The arrangement: scale not given: the % may be the effect or the level left. The format is functional. The method in brief: as §1
Assay [8] relates to NIH3T3. The assay can be described thus: Inhibition of sterol biosynthesis in Swiss Albino mouse 3T3 cells assessed as incorporation of [2-14C]acetate in squalene at 1 uM. The format is functional. The arrangement: scale not given: the % may be the effect or the level left. In a few lines: as §1
Assay [9] has as its system NIH3T3. The assay can be described thus: Inhibition of sterol biosynthesis in Swiss Albino mouse 3T3 cells assessed as decrease in incorporation of [2-14C]acetate in cholesterol at 50 uM. Also on record: scale not given: the % may be the effect or the level left. The format is functional. In a few lines:
as §1

The next assay relates to Trypanosoma cruzi. The assay can be described thus: Inhibition of Trypanosoma cruzi oxidosqualene cyclase at 10 uM.
Assay [10] deals with T4, Lanosterol synthase ERG7 (Saccharomyces cerevisiae S288c) (UniProt P38604).
T4 sequence (whole entry): T2 sequence (P38604 whole entry)
The assay can be described thus: Inhibition of Saccharomyces cerevisiae oxidosqualene cyclase at 10 uM.

The target in assay [11] is T5, Lanosterol synthase (Homo sapiens) (UniProt P48449).
T5 sequence (whole entry): T3 sequence (P48449 whole entry)
The assay can be described thus: Inhibition of human oxidosqualene cyclase expressed in Pichia pastoris cells at 10 uM.

The target of assay [12] is T6, Lanosterol synthase (Pneumocystis carinii) (UniProt Q96WJ0).
T6 sequence (whole entry): T1 sequence (Q96WJ0 whole entry)
The assay can be described thus: Inhibition of Pneumocystis carinii oxidosqualene cyclase at 10 uM.

The source made the active and inactive calls. The calls are words filed in the database; no cut-off is given here.

Turning to `CCCCCCOC/C=C(\C)CC/C=C(\C)CCCN(C)C`, the 50% inhibitory concentration (IC50) (usually the concentration that gives 50% inhibition) in [1] was 2700 nM; at Lanosterol synthase [2], 360 nM; at Lanosterol synthase ERG7 it was 1780 nM; against Lanosterol synthase [3] it was 850 nM. The Activity in the assay on NIH3T3 [4] was found to be 35.5%; in the assay with NIH3T3 [5] it was 7.9%; in the assay on NIH3T3 [6] it was 22.3%; in the assay on NIH3T3 [7] it was 29.6%; with NIH3T3 [8] it was 4.6%.

The compound `C/C(=C\COCCCc1cccc2ccccc12)CC/C=C(\C)CCCN(C)C` showed an IC50 against Lanosterol synthase [2] of 10000 nM. Besides, the Activity turned out to be 72.7% with NIH3T3 [4]; 5% in the assay on NIH3T3 [5]; 3.2% with NIH3T3 [6]; 12.5% in the assay on NIH3T3 [7]; 6.6% in the assay on NIH3T3 [8]; 30% with NIH3T3 [9]. The inhibition (in the assay on Trypanosoma cruzi; in [11]) was less than 20% in each case. In addition, the outcome in assay [10] was inactive.

Turning to `C/C(=C\COCCCc1ccccc1)CC/C=C(\C)CCCN(C)C`, the concentration for half-maximal inhibition (IC50) in [1] stood at 470 nM; against Lanosterol synthase [2], 330 nM; at Lanosterol synthase ERG7, 450 nM; against Lanosterol synthase [3], 1100 nM. Also, the Activity with NIH3T3 [4] amounted to 31.3%; with NIH3T3 [5] it was 5.5%; in the assay on NIH3T3 [6] it was 30.4%; in the assay with NIH3T3 [7] it was 27.9%; in the assay with NIH3T3 [8] it was 5.5%.

As to `C/C(=C\CO)CC/C=C(\C)CCCN(C)C`, the Activity is on record as 88.2% with NIH3T3 [4]; 2.5% in the assay with NIH3T3 [5]; 1.3% with NIH3T3 [6]; 3.9% in the assay on NIH3T3 [7]; 4.1% with NIH3T3 [8]; 30% in the assay on NIH3T3 [9]. For the same compound, the inhibition (in the assay with Trypanosoma cruzi; in assay [12]; in assay [11]) was less than 20% each time. The outcome in assay [10] was inactive.

With `C/C(=C\COCCCc1ccccc1)CC/C=C(\C)CCC(=O)N(C)C`, the Activity with NIH3T3 [4] was 84.6%; in the assay with NIH3T3 [5], 3.2%; in the assay with NIH3T3 [6] it was 2.8%; in the assay with NIH3T3 [7] it was 4.6%; in the assay with NIH3T3 [8], 4.8%; in the assay with NIH3T3 [9] it was greater than 50%. The inhibition (in the assay on Trypanosoma cruzi; in [12]; in [11]) was less than 20% each time.

`C/C(=C\COCCCc1ccc(-c2ccccc2)cc1)CC/C=C(\C)CCCN(C)C`: the IC50 is 7400 nM in assay [1], 1700 nM against Lanosterol synthase [2] and 4500 nM at Lanosterol synthase [3]. In addition, the Activity was determined as 53.2% in the assay with NIH3T3 [4]; 6.4% with NIH3T3 [5]; 18% in the assay with NIH3T3 [6]; 17.5% in the assay on NIH3T3 [7]; 4.9% in the assay on NIH3T3 [8]. Further, the inhibition (as a rule, the percentage by which the read-out fell short of the control) in assay [10] is less than 20%.

For the origin of these results see ChEMBL document CHEMBL1138372, “Design, synthesis, and biological evaluation of new (2E,6E)-10-(dimethylamino)-3,7-dimethyl-2,6-decadien-1-ol ethers as inhibitors of human and Trypanosoma cruzi oxidosqualene cyclase” (Bioorg Med Chem Lett, 2007).
